In ChEMBL document CHEMBL5661979, “Pharmacological inhibition of BMK1 suppresses tumor growth through promyelocytic leukemia protein” (Cancer Cell, 2010):

Experiments:
Format in all cases: subcellular
[1] = target: T1, Calcium/calmodulin-dependent protein kinase type 1D (Homo sapiens, UniProt Q8IU85); assay: Inhibition of CAMK1d in human HeLa cells lysate pre incubated for 15 mins followed by ADP acyl phosphate probe addition and measured after 10 mins by LC-MS/MS analysis
Summary of the method: (§1)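 KiNativ-type profiling in HeLa lysate (5 mg/mL total protein). Lysate preincubated 15 min with inhibitor at 50, 10, 2, 0.8 or 0 μM, then ATP or ADP acylphosphate probe added (5 μM final) for 10 min. Reaction stopped with urea and analysed by targeted MS, using up to four fragment ions per kinase peptide-probe conjugate. % inhibition calculated against untreated lysate. Duplicate reactions.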
Target sequence in this assay (Q8IU85 whole entry, the tested form may be a part): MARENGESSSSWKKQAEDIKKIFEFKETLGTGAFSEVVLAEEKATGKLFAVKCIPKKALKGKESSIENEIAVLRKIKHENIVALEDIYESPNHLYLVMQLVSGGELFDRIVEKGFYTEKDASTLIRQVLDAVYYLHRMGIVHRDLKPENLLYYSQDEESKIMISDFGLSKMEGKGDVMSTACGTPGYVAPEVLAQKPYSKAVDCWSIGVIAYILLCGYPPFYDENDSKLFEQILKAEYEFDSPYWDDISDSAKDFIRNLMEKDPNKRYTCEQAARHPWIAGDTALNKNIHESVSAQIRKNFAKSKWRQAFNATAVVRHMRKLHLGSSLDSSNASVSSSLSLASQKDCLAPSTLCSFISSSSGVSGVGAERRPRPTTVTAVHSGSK

[2] = target: Mitogen-activated protein kinase kinase kinase 20 (Homo sapiens, UniProt Q9NYL2); assay: Inhibition of ZAK in human HeLa cells lysate at 2 uM pre incubated for 15 mins followed by ATP acyl phosphate probe addition and measured after 10 mins by LC-MS/MS analysis relative to control; conditions: time 25.0 min
[3] = target: Peripheral plasma membrane protein CASK (Homo sapiens) (UniProt O14936); assay: Inhibition of CASK in human HeLa cells lysate at 10 uM pre incubated for 15 mins followed by ADP acyl phosphate probe addition and measured after 10 mins by LC-MS/MS analysis relative to control; conditions: time 25.0 min
Summary of the method: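 KiNativ profiling in HeLa lysate (5 mg/mL total protein). Lysate incubated 15 min with inhibitor at 50, 10, 2, 0.8 or 0 μM. ATP or ADP acylphosphate probe then added (5 μM final) and reacted 10 min. Reaction stopped with urea and analysed by targeted MS, using up to four fragment ions per kinase peptide-probe conjugate. % inhibition taken against untreated lysate. Run in duplicate.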

[4] = target: Phosphatidylinositol 4-kinase beta (Homo sapiens, UniProt Q9UBF8); assay: Inhibition of PIK4CB in human HeLa cells lysate pre incubated for 15 mins followed by ATP acyl phosphate probe addition and measured after 10 mins by LC-MS/MS analysis
[5] = target: Rho-associated protein kinase (Homo sapiens, UniProt O75116+Q13464); assay: Inhibition of ROCK1/2 in human HeLa cells lysate pre incubated for 15 mins followed by ATP acyl phosphate probe addition and measured after 10 mins by LC-MS/MS analysis
[6] = target: Interferon-induced, double-stranded RNA-activated protein kinase (Homo sapiens, UniProt P19525); assay: Inhibition of PKR in human HeLa cells lysate at 50 uM pre incubated for 15 mins followed by ATP acyl phosphate probe addition and measured after 10 mins by LC-MS/MS analysis relative to control; conditions: time 25.0 min
[7] = target: Ribosomal protein S6 kinase alpha-3 (Homo sapiens, UniProt P51812); assay: Inhibition of RSK2 domain 2 K2 site in human HeLa cells lysate pre incubated for 15 mins followed by ADP acyl phosphate probe addition and measured after 10 mins by LC-MS/MS analysis
[8] = target: T2, Dual specificity mitogen-activated protein kinase kinase 6 (Homo sapiens) (UniProt P52564); assay: Inhibition of MAP2K6 in human HeLa cells lysate at 10 uM pre incubated for 15 mins followed by ADP acyl phosphate probe addition and measured after 10 mins by LC-MS/MS analysis relative to control; conditions: time 25.0 min
T2 sequence (whole entry): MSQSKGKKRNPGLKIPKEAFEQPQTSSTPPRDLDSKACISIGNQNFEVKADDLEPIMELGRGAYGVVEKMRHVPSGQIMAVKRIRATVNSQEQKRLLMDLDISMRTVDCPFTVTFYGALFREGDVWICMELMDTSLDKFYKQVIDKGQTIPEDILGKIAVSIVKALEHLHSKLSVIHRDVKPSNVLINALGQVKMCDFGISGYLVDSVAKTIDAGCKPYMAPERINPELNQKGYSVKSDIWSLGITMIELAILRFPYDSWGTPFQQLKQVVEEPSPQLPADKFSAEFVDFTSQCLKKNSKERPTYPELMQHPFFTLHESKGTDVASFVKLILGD

[9] = target: Cyclin-dependent kinase 12 (Homo sapiens, UniProt Q9NYV4); assay: Inhibition of CRK7 in human HeLa cells lysate at 2 uM pre incubated for 15 mins followed by ADP acyl phosphate probe addition and measured after 10 mins by LC-MS/MS analysis relative to control; conditions: time 25.0 min
[10] = target: T1, Calcium/calmodulin-dependent protein kinase type 1D; assay: Inhibition of CAMK1d in human HeLa cells lysate at 50 uM pre incubated for 15 mins followed by ATP acyl phosphate probe addition and measured after 10 mins by LC-MS/MS analysis relative to control; conditions: time 25.0 min; summary of the method: as §1
Target sequence in this assay (Q8IU85 whole entry, looked up, the tested form may be a part): as the sequence (Q8IU85 whole entry, the tested form may be a part) above

[11] = target: p38 delta/gamma (Homo sapiens, UniProt O15264+P53778); assay: Inhibition of P38delta/gamma in human HeLa cells lysate pre incubated for 15 mins followed by ATP acyl phosphate probe addition and measured after 10 mins by LC-MS/MS analysis
[12] = target: 5'-AMP-activated protein kinase catalytic subunit alpha-1 (Homo sapiens, UniProt Q13131); assay: Inhibition of AMPKalpha1 in human HeLa cells lysate at 50 uM pre incubated for 15 mins followed by ADP acyl phosphate probe addition and measured after 10 mins by LC-MS/MS analysis relative to control; conditions: time 25.0 min
Summary of the method: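 HeLa cell lysates (5 mg/mL total protein) were preincubated with inhibitor at 0, 0.8, 2, 10 or 50 μM for 15 min. ATP or ADP acylphosphate probe was then added (5 μM final) for 10 min, and reactions were stopped with urea. Up to four fragment ions per kinase probe-peptide were quantified by targeted MS. % inhibition was taken relative to untreated lysate. Run in duplicate.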

[13] = target: Serine/threonine-protein kinase Nek8 (Homo sapiens) (UniProt Q86SG6); assay: Inhibition of NEK8 in human HeLa cells lysate at 10 uM pre incubated for 15 mins followed by ADP acyl phosphate probe addition and measured after 10 mins by LC-MS/MS analysis relative to control; conditions: time 25.0 min
[14] = target: T3, Dual specificity mitogen-activated protein kinase kinase 4 (Homo sapiens) (UniProt P45985); assay: Inhibition of MAP2K4 in human HeLa cells lysate at 2 uM pre incubated for 15 mins followed by ATP acyl phosphate probe addition and measured after 10 mins by LC-MS/MS analysis relative to control; conditions: time 25.0 min
T3 sequence (whole entry): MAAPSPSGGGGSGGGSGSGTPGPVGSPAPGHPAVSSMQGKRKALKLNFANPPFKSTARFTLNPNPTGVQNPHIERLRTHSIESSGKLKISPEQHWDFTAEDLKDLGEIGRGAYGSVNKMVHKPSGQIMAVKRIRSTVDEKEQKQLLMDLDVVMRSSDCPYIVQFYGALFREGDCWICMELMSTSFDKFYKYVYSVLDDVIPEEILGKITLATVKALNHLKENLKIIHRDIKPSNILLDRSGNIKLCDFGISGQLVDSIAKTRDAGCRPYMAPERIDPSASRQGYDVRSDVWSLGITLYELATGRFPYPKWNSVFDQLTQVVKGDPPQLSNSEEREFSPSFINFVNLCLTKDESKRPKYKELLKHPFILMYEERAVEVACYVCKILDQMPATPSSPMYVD

Sequence of Cyclin-dependent kinase 12 (Q9NYV4 whole entry, looked up): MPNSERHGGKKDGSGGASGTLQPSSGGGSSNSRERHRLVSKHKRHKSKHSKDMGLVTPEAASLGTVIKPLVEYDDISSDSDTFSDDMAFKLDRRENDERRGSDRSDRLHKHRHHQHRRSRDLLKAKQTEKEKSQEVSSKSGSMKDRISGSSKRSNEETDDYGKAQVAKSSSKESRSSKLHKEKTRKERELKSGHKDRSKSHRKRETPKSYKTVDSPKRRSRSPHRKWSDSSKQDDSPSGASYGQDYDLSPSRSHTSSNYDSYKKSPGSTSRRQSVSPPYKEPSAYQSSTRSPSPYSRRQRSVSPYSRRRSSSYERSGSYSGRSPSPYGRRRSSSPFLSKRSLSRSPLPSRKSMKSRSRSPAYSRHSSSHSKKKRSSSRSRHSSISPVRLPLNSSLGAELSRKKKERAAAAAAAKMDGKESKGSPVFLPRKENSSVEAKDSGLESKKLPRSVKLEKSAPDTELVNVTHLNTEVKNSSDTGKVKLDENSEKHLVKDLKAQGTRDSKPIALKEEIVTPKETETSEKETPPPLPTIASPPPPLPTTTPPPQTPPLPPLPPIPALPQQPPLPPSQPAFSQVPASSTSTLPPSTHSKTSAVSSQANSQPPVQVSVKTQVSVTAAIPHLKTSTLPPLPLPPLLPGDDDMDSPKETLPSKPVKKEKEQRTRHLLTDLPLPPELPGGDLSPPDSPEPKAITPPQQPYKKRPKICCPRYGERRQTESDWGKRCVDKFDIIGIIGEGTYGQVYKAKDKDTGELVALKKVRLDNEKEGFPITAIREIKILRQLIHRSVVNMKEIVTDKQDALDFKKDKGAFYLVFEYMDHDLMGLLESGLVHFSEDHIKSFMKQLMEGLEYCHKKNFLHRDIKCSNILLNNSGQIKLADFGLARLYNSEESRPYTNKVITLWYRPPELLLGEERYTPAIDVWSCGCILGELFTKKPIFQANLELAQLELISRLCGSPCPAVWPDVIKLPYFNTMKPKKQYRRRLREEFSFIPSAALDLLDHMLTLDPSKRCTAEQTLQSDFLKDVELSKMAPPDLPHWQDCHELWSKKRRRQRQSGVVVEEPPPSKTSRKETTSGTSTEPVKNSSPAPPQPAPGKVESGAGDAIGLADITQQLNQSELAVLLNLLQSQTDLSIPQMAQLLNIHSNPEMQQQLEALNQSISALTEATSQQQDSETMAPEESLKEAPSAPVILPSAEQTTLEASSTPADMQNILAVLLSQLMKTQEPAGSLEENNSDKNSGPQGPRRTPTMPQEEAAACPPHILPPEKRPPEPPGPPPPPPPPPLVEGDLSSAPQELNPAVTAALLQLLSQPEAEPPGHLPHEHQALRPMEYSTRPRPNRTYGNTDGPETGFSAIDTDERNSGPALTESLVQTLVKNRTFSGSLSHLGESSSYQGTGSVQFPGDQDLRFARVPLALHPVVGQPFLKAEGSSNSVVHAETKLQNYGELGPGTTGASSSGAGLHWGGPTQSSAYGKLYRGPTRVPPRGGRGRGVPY
Sequence of Peripheral plasma membrane protein CASK (Homo sapiens) (O14936 whole entry, the tested form may be a part): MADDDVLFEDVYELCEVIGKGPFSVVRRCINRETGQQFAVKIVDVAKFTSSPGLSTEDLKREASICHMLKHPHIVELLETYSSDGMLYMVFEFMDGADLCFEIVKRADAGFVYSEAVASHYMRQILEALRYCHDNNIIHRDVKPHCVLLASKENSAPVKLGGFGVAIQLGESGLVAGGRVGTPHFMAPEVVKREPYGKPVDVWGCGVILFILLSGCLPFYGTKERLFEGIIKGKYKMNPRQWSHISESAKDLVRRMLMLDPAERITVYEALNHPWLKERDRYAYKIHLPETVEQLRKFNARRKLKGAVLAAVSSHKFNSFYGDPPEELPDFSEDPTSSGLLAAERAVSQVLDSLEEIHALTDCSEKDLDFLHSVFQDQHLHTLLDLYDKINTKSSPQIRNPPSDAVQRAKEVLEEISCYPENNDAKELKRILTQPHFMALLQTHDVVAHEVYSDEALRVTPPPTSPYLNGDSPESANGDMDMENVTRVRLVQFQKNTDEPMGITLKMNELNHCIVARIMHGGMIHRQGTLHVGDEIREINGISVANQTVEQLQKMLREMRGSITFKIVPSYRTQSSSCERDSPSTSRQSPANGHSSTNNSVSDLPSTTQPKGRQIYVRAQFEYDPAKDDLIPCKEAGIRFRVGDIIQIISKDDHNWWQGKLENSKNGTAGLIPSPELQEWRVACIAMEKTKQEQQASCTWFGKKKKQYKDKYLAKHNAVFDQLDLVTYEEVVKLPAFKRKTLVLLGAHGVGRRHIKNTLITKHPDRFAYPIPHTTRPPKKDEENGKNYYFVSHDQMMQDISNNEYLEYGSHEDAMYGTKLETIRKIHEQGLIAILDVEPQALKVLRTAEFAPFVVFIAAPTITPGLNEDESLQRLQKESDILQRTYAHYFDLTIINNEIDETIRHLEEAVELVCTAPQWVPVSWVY
Sequence of Ribosomal protein S6 kinase alpha-3 (P51812 whole entry, the tested form may be a part): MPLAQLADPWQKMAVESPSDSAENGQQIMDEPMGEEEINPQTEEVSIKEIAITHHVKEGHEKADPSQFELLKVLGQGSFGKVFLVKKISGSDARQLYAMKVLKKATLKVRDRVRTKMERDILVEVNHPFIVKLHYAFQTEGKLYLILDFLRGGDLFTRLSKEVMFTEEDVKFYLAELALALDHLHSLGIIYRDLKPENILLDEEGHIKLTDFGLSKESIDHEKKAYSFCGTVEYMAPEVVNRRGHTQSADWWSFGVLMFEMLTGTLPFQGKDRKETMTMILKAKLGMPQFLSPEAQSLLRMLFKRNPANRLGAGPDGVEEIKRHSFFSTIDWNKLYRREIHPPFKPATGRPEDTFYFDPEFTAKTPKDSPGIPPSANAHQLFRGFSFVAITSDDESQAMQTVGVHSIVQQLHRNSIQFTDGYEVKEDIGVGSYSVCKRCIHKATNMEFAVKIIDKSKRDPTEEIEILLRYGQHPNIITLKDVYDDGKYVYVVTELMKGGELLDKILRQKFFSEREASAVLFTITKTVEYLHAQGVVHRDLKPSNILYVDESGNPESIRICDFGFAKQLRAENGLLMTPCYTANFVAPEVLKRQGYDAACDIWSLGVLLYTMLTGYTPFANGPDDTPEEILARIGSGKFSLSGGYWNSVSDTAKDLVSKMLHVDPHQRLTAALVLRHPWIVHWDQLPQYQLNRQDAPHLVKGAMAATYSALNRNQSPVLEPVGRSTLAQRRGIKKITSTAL
Sequence of Phosphatidylinositol 4-kinase beta (Q9UBF8 whole entry): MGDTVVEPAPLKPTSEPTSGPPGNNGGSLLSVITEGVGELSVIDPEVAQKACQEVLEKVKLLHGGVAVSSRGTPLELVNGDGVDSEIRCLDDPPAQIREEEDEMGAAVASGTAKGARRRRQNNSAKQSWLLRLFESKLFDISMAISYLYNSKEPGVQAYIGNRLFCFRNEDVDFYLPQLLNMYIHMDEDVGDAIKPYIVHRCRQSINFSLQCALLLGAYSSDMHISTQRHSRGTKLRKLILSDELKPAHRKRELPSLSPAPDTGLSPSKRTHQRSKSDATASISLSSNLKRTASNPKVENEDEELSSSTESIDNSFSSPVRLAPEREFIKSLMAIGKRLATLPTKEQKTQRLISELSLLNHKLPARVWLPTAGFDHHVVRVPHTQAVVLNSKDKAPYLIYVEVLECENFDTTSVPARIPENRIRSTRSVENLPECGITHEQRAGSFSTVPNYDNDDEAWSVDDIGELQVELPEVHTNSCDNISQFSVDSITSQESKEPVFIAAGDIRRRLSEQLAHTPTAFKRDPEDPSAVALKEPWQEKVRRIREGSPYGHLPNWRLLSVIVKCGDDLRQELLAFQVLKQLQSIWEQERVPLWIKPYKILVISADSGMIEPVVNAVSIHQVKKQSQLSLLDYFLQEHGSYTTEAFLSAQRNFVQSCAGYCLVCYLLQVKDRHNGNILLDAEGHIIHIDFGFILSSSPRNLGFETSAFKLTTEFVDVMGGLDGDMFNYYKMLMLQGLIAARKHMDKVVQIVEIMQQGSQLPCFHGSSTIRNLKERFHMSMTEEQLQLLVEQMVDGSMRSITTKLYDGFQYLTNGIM
Sequence of Interferon-induced, double-stranded RNA-activated protein kinase (P19525 whole entry, the tested form may be a part): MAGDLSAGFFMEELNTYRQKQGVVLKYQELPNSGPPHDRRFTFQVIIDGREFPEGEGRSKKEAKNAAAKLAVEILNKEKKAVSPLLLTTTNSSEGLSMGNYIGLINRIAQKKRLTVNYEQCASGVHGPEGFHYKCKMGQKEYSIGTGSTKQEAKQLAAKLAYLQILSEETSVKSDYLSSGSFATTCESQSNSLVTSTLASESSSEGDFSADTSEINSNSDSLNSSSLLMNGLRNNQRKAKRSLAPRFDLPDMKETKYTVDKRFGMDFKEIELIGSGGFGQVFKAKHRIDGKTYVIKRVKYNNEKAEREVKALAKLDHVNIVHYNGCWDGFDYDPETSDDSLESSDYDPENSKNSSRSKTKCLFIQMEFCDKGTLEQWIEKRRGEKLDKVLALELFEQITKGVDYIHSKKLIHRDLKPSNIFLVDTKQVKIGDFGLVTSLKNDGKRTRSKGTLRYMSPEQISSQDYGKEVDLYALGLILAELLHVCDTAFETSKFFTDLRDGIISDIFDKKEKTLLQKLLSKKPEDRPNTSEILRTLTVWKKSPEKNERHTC

CCOc1cc(N2CCC(O)CC2)ccc1Nc1ncc2c(n1)N(C)c1ccccc1C(=O)N2C
IC50 [1]: > 50 µM
inhibition [2]: 31.5%
inhibition [3]: -8.1%
IC50 [4]: 34 µM
IC50 [5]: > 50 µM
inhibition [6]: -8.3%
IC50 [7]: 47 µM
inhibition [8]: 5.6%
inhibition [9]: 5.4%
inhibition [10]: -3.1%
IC50 [11]: > 50 µM
inhibition [12]: 10.2%
inhibition [13]: -0.8%
inhibition [14]: 4.8%
